From the M2OR odorant receptor database

Columns and labels:
Settings in all cases: stereoisomer not certain
[1] = system: O52I2 I74L
In short: (§1)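 Assay methods differ from source to source, frequently being transient luciferase assays in mammalian cell lines. For each receptor–molecule pair, the label responsive (active) applies when the original authors judged the measured signal statistically different from baseline, and non-responsive (inactive) applies otherwise.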

[2] = system: O52J3 T77A V128I Q141L
In short: as §1

[3] = system: O52K1 A119T A149T
In short: as §1

[4] = system: O52K1 Q52R
Sequence of O52K1 Q52R (as listed by the source, stated change not applied): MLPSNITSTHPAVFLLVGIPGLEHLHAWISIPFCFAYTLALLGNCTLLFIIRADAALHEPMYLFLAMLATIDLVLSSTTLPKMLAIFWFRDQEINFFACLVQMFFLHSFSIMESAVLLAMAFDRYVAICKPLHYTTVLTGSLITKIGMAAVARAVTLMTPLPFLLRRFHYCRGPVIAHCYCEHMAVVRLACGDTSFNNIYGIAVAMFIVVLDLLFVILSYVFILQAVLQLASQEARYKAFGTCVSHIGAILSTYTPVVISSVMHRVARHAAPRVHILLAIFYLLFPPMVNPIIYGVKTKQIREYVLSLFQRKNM
In short: as §1

[5] = system: O52L1
Sequence of O52L1 (as listed by the source): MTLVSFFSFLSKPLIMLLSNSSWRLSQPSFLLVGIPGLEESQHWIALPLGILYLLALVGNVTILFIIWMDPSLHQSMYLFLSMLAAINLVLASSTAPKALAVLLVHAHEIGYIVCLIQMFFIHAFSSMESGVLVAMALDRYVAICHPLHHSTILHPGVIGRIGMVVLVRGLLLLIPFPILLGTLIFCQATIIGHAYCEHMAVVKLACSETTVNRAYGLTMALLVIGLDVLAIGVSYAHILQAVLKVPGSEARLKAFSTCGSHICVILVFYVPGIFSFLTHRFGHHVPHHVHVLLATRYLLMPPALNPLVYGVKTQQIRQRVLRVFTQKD
In short: as §1

[6] = system: O52M1 S305R
Sequence of O52M1 S305R (as listed by the source, stated change not applied): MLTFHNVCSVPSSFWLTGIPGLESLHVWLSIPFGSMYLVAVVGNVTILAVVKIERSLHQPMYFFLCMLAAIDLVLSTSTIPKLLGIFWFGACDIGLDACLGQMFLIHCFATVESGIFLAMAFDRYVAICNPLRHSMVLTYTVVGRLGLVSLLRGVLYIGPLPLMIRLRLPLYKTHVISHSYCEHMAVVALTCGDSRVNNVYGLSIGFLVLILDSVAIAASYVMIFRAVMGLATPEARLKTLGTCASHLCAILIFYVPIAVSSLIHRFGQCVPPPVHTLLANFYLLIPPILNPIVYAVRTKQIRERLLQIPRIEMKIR
In short: as §1

[7] = system: O52N1 R167C F247I
In short: as §1

[8] = system: O52N2 S249A H264R
In short: as §1

[9] = system: O52W1 H239R L254Q
In short: as §1

[10] = system: O56A3
Sequence of O56A3 (as listed by the source): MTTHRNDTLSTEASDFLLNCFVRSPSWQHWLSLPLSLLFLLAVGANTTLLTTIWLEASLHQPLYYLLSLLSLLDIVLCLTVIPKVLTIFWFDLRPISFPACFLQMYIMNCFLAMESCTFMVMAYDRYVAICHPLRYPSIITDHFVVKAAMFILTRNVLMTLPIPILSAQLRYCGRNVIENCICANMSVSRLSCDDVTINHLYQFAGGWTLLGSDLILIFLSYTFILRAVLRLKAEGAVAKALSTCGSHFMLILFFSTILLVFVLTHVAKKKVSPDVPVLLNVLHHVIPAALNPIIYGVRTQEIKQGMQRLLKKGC
In short: as §1

[11] = system: O56A4 I247A
Sequence of O56A4 I247A (as listed by the source, stated change not applied): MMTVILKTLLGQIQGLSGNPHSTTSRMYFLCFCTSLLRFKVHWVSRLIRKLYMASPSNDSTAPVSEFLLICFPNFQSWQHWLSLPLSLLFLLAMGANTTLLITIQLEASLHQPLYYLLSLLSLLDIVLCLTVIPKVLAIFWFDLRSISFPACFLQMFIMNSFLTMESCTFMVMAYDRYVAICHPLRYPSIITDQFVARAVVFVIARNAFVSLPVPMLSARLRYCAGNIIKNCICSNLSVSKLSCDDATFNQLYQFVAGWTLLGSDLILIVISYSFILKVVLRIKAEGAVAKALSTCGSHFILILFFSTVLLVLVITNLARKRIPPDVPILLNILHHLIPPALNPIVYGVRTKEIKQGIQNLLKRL
In short: as §1

[12] = system: O56A4 I247V
Sequence of O56A4 I247V (as listed by the source, stated change not applied): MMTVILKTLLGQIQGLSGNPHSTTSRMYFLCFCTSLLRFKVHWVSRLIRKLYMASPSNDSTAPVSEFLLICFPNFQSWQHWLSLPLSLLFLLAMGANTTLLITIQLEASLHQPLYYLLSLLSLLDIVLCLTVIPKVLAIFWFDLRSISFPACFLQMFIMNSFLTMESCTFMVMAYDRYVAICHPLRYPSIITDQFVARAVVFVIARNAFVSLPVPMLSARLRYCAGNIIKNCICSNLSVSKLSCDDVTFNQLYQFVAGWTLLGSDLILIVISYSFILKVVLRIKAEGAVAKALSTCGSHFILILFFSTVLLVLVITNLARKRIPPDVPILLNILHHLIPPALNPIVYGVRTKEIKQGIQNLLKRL
In short: as §1

[13] = system: O56A4
Sequence of O56A4 (as listed by the source): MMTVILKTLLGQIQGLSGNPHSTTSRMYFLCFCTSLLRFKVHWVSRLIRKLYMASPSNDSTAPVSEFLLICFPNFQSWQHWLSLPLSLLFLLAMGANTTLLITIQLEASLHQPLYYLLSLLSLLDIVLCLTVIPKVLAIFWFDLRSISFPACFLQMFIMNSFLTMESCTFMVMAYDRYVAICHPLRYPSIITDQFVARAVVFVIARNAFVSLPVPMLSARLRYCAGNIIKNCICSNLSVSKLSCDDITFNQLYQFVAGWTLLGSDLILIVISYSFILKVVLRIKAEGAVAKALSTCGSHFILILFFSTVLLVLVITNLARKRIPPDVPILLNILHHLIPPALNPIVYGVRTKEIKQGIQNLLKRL
In short: as §1

[14] = system: O56A5 V104L
Sequence of O56A5 V104L (as listed by the source, stated change not applied): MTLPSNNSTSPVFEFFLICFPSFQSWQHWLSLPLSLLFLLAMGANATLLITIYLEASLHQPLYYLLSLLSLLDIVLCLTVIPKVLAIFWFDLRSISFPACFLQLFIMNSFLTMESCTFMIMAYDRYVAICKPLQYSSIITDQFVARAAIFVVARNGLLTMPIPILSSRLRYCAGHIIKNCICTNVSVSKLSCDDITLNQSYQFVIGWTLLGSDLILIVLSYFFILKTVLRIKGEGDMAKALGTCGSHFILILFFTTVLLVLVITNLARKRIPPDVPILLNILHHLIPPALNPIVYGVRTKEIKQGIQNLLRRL
In short: as §1

[15] = system: O56B1 C106R L214F
In short: as §1

[16] = system: O56B1 L214F
Sequence of O56B1 L214F (as listed by the source, stated change not applied): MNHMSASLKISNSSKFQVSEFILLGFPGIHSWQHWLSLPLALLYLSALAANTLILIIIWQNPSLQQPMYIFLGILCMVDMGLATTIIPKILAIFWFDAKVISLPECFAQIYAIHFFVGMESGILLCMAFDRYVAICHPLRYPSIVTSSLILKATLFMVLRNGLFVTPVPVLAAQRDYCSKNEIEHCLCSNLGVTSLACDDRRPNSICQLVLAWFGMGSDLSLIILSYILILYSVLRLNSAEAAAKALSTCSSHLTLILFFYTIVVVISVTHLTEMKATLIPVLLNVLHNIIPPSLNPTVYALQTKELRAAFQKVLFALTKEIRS
In short: as §1

[17] = system: O56B4
Sequence of O56B4 (as listed by the source): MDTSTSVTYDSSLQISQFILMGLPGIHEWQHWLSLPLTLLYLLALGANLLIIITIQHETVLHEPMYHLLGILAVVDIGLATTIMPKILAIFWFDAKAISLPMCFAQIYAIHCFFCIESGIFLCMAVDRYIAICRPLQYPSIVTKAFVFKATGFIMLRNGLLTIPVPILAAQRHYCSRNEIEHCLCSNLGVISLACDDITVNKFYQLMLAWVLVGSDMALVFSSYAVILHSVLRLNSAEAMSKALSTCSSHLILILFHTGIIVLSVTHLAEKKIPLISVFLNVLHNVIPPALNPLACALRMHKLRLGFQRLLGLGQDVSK
In short: as §1

[18] = system: O5AC2
Sequence of O5AC2 (as listed by the source): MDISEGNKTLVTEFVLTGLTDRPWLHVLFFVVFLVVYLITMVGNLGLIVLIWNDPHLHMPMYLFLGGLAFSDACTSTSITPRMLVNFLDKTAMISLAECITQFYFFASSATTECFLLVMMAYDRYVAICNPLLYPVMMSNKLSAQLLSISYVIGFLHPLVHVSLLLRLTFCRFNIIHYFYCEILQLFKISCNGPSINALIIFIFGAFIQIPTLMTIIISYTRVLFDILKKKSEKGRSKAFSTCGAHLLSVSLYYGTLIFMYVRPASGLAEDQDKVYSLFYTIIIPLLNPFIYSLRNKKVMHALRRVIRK
In short: as §1

[19] = system: O5AK2 M92I
Sequence of O5AK2 M92I (as listed by the source, stated change not applied): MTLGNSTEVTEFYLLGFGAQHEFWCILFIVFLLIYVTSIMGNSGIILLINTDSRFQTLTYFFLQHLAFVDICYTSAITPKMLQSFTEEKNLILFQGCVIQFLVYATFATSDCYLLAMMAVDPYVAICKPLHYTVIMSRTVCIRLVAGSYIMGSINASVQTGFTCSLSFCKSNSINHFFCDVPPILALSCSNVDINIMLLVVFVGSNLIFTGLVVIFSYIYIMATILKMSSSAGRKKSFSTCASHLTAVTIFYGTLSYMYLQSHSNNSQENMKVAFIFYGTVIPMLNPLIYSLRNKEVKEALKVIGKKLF
In short: as §1

[20] = system: O5AN1 C142Y L289F
In short: as §1

Measured: odorant receptor agonist call

Sequence of O52I2 I74L (as listed by the source, stated change not applied): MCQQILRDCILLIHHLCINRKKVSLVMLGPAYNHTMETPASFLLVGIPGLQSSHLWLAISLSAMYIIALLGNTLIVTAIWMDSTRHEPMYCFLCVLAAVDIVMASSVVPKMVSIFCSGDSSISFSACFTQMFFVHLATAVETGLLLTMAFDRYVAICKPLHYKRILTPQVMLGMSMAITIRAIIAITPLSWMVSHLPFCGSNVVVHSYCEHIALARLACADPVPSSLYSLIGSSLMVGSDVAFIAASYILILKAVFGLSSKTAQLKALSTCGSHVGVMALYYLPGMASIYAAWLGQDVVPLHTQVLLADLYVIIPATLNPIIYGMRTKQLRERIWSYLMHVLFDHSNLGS

C=CCOC(=O)Cc1ccccc1
inactive: all assays above
